Data on 18 compounds can be found in ChEMBL document CHEMBL1221182, “Functional characterization of IRESes by an inhibitor of the RNA helicase eIF4A” (Nat Chem Biol, 2006).

By IC50 is commonly meant the concentration at which inhibition is half-maximal.

This experiment has as its target Eukaryotic initiation factor 4A-I (Mus musculus, UniProt P60843). The experiment in a line: Inhibition of eIF4A-mediated cap-dependent protein synthesis in FF-HCV-Ren mRNA transfected Swiss mouse Krebs2 cell extract by [35S]methionine metabolic labeling study. In short, it runs like this:
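Cell-free translation in Krebs-2 extracts programmed with capped bicistronic FF-HCV-Ren transcript: cap-dependent firefly cistron, HCV IRES-driven renilla cistron. Final mRNA 5 µg ml⁻¹, K⁺ 100 mM, compound titrated. Controls carry a matched final DMSO level. Products labeled with [³⁵S]methionine, separated by 10% SDS-PAGE, and autoradiographed. Luciferase activities are read by luminometer and expressed relative to vehicle reactions.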

Chain of Eukaryotic initiation factor 4A-I (P60843 whole entry): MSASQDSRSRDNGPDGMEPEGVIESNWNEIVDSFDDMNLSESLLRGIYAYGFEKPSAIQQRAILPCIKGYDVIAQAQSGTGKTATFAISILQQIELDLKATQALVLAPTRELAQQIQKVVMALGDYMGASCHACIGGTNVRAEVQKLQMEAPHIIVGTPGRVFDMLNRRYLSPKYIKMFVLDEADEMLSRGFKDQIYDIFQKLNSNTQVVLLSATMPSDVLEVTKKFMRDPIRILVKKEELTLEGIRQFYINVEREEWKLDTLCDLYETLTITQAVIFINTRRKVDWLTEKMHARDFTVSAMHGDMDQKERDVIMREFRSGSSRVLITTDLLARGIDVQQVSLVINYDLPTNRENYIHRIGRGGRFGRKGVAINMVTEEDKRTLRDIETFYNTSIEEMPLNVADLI

The compound `C[C@H]1C[C@]2(O[C@H]3C[C@H]4[C@@H]5CC[C@H]6CC(=O)CC[C@]6(C)[C@H]5C(=O)C[C@]4(C)[C@H]3[C@@]2(C)O)OC1(C)C` gave an IC50 above 100 µM.
In the case of `CC(=O)O[C@@H]1C[C@@]2(C)[C@@H](CC[C@@H]3[C@@H]2[C@@H](O)C[C@@]2(C)[C@H]3C[C@@H]3O[C@]4(C[C@H](C)C(C)(C)O4)[C@](C)(O)[C@@H]32)C[C@@H]1O` [EPIHIPPURIN 1] it was above 100 µM; in that of `CC(=O)O[C@@H]1CC[C@@]2(C)[C@@H](CC[C@@H]3[C@@H]2[C@@H](O)C[C@@]2(C)[C@H]3C[C@@H]3O[C@]4(C[C@H](C)C(C)(C)O4)[C@](C)(O)[C@@H]32)C1`, above 100 µM; in that of `C[C@H]1C[C@@]2(O[C@H]3C[C@H]4[C@@H]5CC[C@H]6C[C@H](O)CC[C@]6(C)[C@H]5C(=O)C[C@]4(C)[C@H]3[C@@]2(C)O)OC1(C)C`, 9 µM.
Take `CC(=O)O[C@H]1C[C@@H]2CC[C@@H]3[C@H]([C@@H](O)C[C@@]4(C)[C@H]3C[C@@H]3O[C@@]5(C[C@H](C)C(C)(C)O5)[C@](C)(O)[C@@H]34)[C@@]2(C)C[C@H]1O`: it took 1.7 µM to reach half-maximal inhibition (IC50).
Under `CC(=O)O[C@@H]1C[C@@]2(C)[C@@H](CC[C@@H]3[C@@H]2[C@@H](O)C[C@@]2(C)[C@H]3C[C@@H]3O[C@@]4(C[C@H](C)C(C)(C)O4)[C@](C)(O)[C@@H]32)C[C@@H]1O` stands 1.5 µM.
Under `C[C@H]1C[C@]2(O[C@H]3C[C@H]4[C@@H]5CC[C@H]6C[C@H](O)CC[C@]6(C)[C@H]5C(=O)C[C@]4(C)[C@H]3[C@@]2(C)O)OC1(C)C` stands above 100 µM; under `C[C@H]1C[C@]2(O[C@H]3C[C@H]4[C@@H]5CC[C@H]6C[C@H](O)[C@H](O)C[C@]6(C)[C@H]5[C@@H](O)C[C@]4(C)[C@H]3[C@@]2(C)O)OC1(C)C`, 19 µM.
In the case of `C[C@H]1C[C@@]2(O[C@H]3C[C@H]4[C@@H]5CC[C@H]6C[C@H](O)[C@H](OC(=O)CCCC(=O)O)C[C@]6(C)[C@H]5[C@@H](O)C[C@]4(C)[C@H]3[C@@]2(C)O)OC1(C)C` it was 2.6 µM; in that of `CC(=O)O[C@@H]1CC[C@@]2(C)[C@@H](CC[C@@H]3[C@@H]2[C@@H](OC(C)=O)C[C@@]2(C)[C@H]3C[C@@H]3O[C@]4(C[C@H](C)C(C)(C)O4)[C@](C)(O)[C@@H]32)C1`, above 100 µM.
`C[C@H]1C[C@]2(O[C@H]3C[C@H]4[C@@H]5CC[C@H]6C[C@H](O)CC[C@]6(C)[C@H]5[C@@H](O)C[C@]4(C)[C@H]3[C@@]2(C)O)OC1(C)C` [EPIHIPPURISTANOL] gave an IC50 above 100 µM.
In the case of `CC(=O)O[C@H]1C[C@@H]2CC[C@@H]3[C@H]([C@@H](O)C[C@@]4(C)[C@H]3C[C@@H]3O[C@]5(C[C@H](C)C(C)(C)O5)[C@](C)(O)[C@@H]34)[C@@]2(C)C[C@H]1O` it was 52 µM.
The compound `CC(=O)O[C@@H]1CC[C@@]2(C)[C@@H](CC[C@@H]3[C@@H]2[C@@H](O)C[C@]24[C@H](O)O[C@]5(C)[C@H]2[C@H](C[C@@H]34)O[C@]52C[C@H](C)C(C)(C)O2)C1` [HIPPURISTANOHEMIACETAL] registered an IC50 of 91 µM. Against the preceding compound, the IC50 is about 1.8-fold higher.
Under `CC(=O)O[C@@H]1CC[C@@]2(C)[C@@H](CC[C@@H]3[C@@H]2[C@@H](O)C[C@@]2(C)[C@H]3C[C@@H]3O[C@@]4(C[C@H](C)C(C)(C)O4)[C@](C)(O)[C@@H]32)C1` stands 10 µM; under `C[C@H]1C[C@@]2(O[C@H]3C[C@H]4[C@@H]5CC[C@H]6CC(=O)CC[C@]6(C)[C@H]5C(=O)C[C@]4(C)[C@H]3[C@@]2(C)O)OC1(C)C`, 52 µM; under `C[C@H]1C[C@]2(O[C@H]3C[C@H]4[C@@H]5CC[C@H]6C[C@H](O)[C@H](OC(=O)CCCC(=O)O)C[C@]6(C)[C@H]5[C@@H](O)C[C@]4(C)[C@H]3[C@@]2(C)O)OC1(C)C`, 35 µM.
For `C[C@H]1C[C@@]2(O[C@H]3C[C@H]4[C@@H]5CC[C@H]6C[C@H](O)[C@H](O)C[C@]6(C)[C@H]5[C@@H](O)C[C@]4(C)[C@H]3[C@@]2(C)O)OC1(C)C`, half-maximal inhibition (IC50) required 1.7 µM.
In turn, `CC(=O)O[C@@H]1CC[C@@]2(C)[C@@H](CC[C@@H]3[C@@H]2[C@@H](OC(C)=O)C[C@@]2(C)[C@H]3C[C@@H]3O[C@@]4(C[C@H](C)C(C)(C)O4)[C@](C)(O)[C@@H]32)C1` showed an IC50 of 64 µM.
